This passage reports outcome, activation and potentiation results from PubChem BioAssay.

Test [1] in a line: thallium flux activation in parental CHO cells, counter-screen for KCNQ1 potentiator project (AID 493006;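 active = duplicate-averaged activation above buffer control mean plus 5 SD of those controls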). Conditions: parental CHO-K1 cells, FluxOR thallium flux, at 10 µM; active compounds read high. A digest of the protocol:
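Test system: parental CHO-K1 cells, FluxOR dye-loaded / Probe or stimulus: potassium plus thallium depolarizing stimulus, 5x stock 12.5 mM K2SO4, Tl2SO4 / Timing: overnight 37 °C plating, 90 min dye, 20 min dark compound / Measured by: kinetic thallium-flux fluorescence / Read-out: max-minus-min fluorescence over baseline, percent of buffer-to-R-L3 span / Benchmarks: buffer and R-L3 controls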

Test [2] has as its target Potassium voltage-gated channel subfamily KQT member 1 (Homo sapiens) (UniProt P51787). Put plainly: KCNQ1 potassium channel potentiators, confirmation, FluxOR thallium flux, CHO cells, duplicates (AID 493007;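 active = potentiation averaged over duplicate wells exceeding buffer-only control mean by more than 3 SD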;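 for outcome: cells depolarized by a potassium plus thallium sulfate stimulus after compound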;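 for potentiation: 0% = buffer-only wells and 100% = R-L3 activator control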). As to conditions: KCNQ1 cell line, FluxOR thallium flux fluorescence, at 10 µM; active compounds read high, % of reference activator effect, buffer zero. The essentials: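 Assay system: CHO cells carrying KCNQ1 | Controls: Buffer and R-L3 controls | Schedule: FluxOR dye loading 90 min, compound exposure 20 min, room temperature | Read-out: Baseline-normalized fluorescence change, percent of buffer-to-R-L3 range | Replicates: Each compound tested in duplicate | Technique: Kinetic thallium influx fluorescence with FluxOR dye, 10 s baseline, 110 s post-stimulus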

Test [3] has as its target Potassium voltage-gated channel subfamily KQT member 2 (Rattus norvegicus) (UniProt O88943). Kind of test: rat KCNQ2 channel potentiation, selectivity assay for KCNQ1 potentiator project, KCNQ2-CHO-K1 cells (AID 493009;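 active = mean duplicate potentiation above the buffer control mean plus 5 SD of buffer wells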;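 note: assay conditions were tuned for KCNQ1 rather than KCNQ2 modulators; signal is max minus min fluorescence divided by baseline after thallium stimulus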). As to conditions: FluxOR thallium flux fluorescence, at 10 µM; active compounds read high, scaled: buffer 0, activator control 100.
The target of test [4] is Potassium voltage-gated channel subfamily KQT member 1 (Homo sapiens) (UniProt P51787). Kind of test: KCNQ1 channel current potentiators, confirmation, orthogonal assay for KCNQ1 potentiator project, IonWorks patch clamp, KCNQ1-CHO cells (AID 493184). Conditions: automated patch clamp current, at 10 µM; active compounds read high. A digest of the protocol: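 Material: KCNQ1-expressing CHO cells; doses: 10 µM final, single point; probe or stimulus: voltage step from -90 mV holding to +40 mV, 2,000 ms; signal: automated voltage clamp, amphotericin B perforated patch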

Calls of active or inactive are those of the source.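 Rule for the calls, unless noted: active = current rise at least 3 SD above the untreated control mean in each of two repeat wells; inactive = the rest.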

Potassium voltage-gated channel subfamily KQT member 1 (Homo sapiens), sequence (P51787 whole entry, looked up): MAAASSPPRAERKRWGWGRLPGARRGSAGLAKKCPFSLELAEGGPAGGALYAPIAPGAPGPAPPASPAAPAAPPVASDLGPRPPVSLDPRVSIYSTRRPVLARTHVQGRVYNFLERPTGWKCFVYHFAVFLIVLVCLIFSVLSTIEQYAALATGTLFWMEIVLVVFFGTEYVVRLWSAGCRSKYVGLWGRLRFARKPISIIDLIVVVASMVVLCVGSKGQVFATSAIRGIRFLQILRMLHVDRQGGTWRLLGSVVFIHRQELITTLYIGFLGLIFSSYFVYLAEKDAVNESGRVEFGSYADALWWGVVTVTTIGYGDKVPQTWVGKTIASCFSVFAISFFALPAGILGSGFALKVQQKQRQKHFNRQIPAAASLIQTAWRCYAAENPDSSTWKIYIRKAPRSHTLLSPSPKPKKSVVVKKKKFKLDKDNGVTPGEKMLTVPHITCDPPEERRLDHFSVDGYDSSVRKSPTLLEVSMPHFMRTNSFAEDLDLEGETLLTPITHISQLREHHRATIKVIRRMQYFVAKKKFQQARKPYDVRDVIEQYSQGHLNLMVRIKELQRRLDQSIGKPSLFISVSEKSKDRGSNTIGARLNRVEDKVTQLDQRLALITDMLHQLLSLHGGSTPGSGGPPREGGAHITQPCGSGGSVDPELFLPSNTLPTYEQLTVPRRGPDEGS
Potassium voltage-gated channel subfamily KQT member 2 (Rattus norvegicus), sequence (O88943 whole entry, looked up): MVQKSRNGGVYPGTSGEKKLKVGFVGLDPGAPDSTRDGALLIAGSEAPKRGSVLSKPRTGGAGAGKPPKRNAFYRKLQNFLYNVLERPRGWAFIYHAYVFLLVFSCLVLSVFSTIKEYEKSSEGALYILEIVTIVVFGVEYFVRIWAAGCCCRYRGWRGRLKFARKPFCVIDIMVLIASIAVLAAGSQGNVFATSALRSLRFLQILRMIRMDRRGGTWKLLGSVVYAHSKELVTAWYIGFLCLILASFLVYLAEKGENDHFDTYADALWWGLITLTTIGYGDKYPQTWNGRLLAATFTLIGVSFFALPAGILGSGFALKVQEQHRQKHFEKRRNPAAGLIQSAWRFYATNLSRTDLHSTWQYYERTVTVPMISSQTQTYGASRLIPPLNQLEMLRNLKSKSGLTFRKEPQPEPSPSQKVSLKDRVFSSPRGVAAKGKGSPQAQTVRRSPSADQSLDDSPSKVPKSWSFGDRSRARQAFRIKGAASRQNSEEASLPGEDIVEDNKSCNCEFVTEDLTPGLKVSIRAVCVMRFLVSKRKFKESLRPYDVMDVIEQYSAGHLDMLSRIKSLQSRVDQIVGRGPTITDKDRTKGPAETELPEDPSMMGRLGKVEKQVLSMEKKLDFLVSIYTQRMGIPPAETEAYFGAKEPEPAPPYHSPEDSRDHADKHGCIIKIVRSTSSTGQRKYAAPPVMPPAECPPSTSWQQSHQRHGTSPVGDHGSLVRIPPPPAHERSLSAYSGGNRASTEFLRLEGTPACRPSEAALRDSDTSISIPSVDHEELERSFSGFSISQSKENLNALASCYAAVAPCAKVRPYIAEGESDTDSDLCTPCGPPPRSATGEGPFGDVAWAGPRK

Regarding `O=C(NC(=S)Nc1ccccc1Br)c1ccco1`, the outcome in test [1], in test [2], in test [3] and in test [4] was inactive.

`CCOc1ccc(C(=O)N2CCCC(c3nc(-c4ccc(C)o4)no3)C2)cc1` (stereo not given): the outcome in test [1], in test [2], in test [3] and in test [4] was inactive.

Take `c1ccc2[nH]c(-c3ccc4c(c3)OCO4)nc2c1`: the result in test [1], in test [2], in test [3] and in test [4] was inactive.

Take `CC(=O)c1ccc(N2CCN(C(=O)c3ccc(NC(=O)C4CCCO4)cc3)CC2)cc1` (stereo not given): the outcome in test [1], in test [2], in test [3] and in test [4] was inactive.

Take `COc1ccc(Cc2nnc(NC(=O)C3CC(=O)N(c4ccccc4)C3)s2)cc1OC` (stereo not given): the result in test [1], in test [2], in test [3] and in test [4] was inactive.

In the case of `Nc1ccc(C2(c3ccc(N)cc3)OC(=O)c3ccccc32)cc1`, the outcome in test [1], in test [2], in test [3] and in test [4] was inactive.

As for `CC1=NN(C(=O)c2csc(C)c2C)C(O)(C(F)(F)F)C1` (stereo not given), the result in test [1], in test [2], in test [3] and in test [4] was inactive.

Take `Cc1cc(OCC(=O)NNC(=O)c2cnccn2)cc(C)c1Cl`: the activation in test [1] is 200% (active). In addition, the potentiation in test [2] was 22% (active); in test [3], 279% (active). In test [4], the outcome was inactive.

Regarding `CCc1ccc(S(=O)(=O)NC(=S)NC2CCCCC2)cc1`, in test [1], the activation is 330% (active). The figures for the potentiation in test [2] and in test [3] were 108% (active) and 312% (active), respectively. The result in test [4] was inactive.

`CN(C)CCCNc1nc2sc3c(c2c(=O)n1CCc1ccccc1)CCCCC3`: the result in test [1], in test [2], in test [3] and in test [4] was inactive.

Take `COc1ccc(S(=O)(=O)N2CCCC(C(=O)O)C2)cc1` (stereo not given): the result in test [1], in test [2], in test [3] and in test [4] was inactive.

Consider `CSc1nc(-c2ccccc2)[nH]c(=S)c1C(C)=O`, for which the activation in test [1] is 520% (active). Further, the potentiation in test [2] is 138% (active); in test [3], 474% (active). Also, the result in test [4] was inactive.

For `O=C(Nc1nnc(C2=COCCO2)o1)c1ccc(Br)cc1`, in test [1], the activation is 142% (active). In addition, the results for the potentiation in test [2] and in test [3] were 18% (active) and 169% (active), respectively. In test [4], the result was inactive.

For `Cc1ccccc1-c1nc(Cc2ccc(Cl)cc2)no1`, the outcome in test [1], in test [2], in test [3] and in test [4] was inactive.

On to `COCCCN=C1NN=C(c2cc(C)n(-c3ccccc3F)c2C)CS1`, for which the result in test [1], in test [2], in test [3] and in test [4] was inactive.

For the compound `CC(=O)N/C(=C/c1ccc2c(c1)OCO2)C(=O)O`, the outcome in test [1], in test [2], in test [3] and in test [4] was inactive.

With `Cc1nn(CCc2nn[nH]n2)c2nc(-c3ccc(C4CCCCC4)cc3)cc(C(F)(F)F)c12`, the activation in test [1] was 296% (active). Also, the values for the potentiation in test [2] and in test [3] were 58% (active) and 182% (active), respectively. Besides, the result in test [4] was inactive.

Turning to `CCn1nnc2cc(C(=O)Nc3cc(S(C)(=O)=O)ccc3Cl)ccc21`, the outcome in test [1], in test [2], in test [3] and in test [4] was inactive.

Consider `C/C(=N/NC(=O)c1cc(C2CC2)[nH]n1)c1cccs1`, for which, in test [1], the activation is 150% (active). The potentiation in test [2] is 31.5% (active). In addition, the result in test [3] and in test [4] was inactive.

For `CC(C)C(=O)Nc1c(-c2ccccc2F)c(=O)c2ccccc2n1C`, the outcome in test [1], in test [2], in test [3] and in test [4] was inactive.

As to `CCc1nnc(NC(=O)CSc2n[nH]c(-c3ccccc3O)n2)s1`, the outcome in test [1], in test [2], in test [3] and in test [4] was inactive.

Regarding `COc1ccc(-c2cnc3c(c2)CCC3(C#N)C#N)cc1`, the result in test [1], in test [2], in test [3] and in test [4] was inactive.

Regarding `COc1cc(CNCc2ccccn2)ccc1OCc1ccc(Cl)cc1`, the result in test [1], in test [2], in test [3] and in test [4] was inactive.

`COc1ccc(/C(O)=C2/C(=O)C(=O)N(CCCN(C)C)C2c2ccc(Cl)cc2)cc1OC` (stereo not given): the result in test [1], in test [2], in test [3] and in test [4] was inactive.

With `CCCCOC(=O)Nc1ccccc1C(N)=O`, the result in test [1], in test [2], in test [3] and in test [4] was inactive.

As to `C/C(=N\NC(=O)c1cc2ccccc2cc1O)c1cc2ccccc2o1`, the activation in test [1] was 706% (active). For the same compound, the potentiation in test [2] is 478% (active); in test [3], 746% (active). Besides, the result in test [4] was inactive.

As to `CC(=O)c1cc2c(cc1NC(=O)CN1Cc3ccccc3C1=O)OCO2`, the outcome in test [1], in test [2], in test [3] and in test [4] was inactive.

As to `COc1ccc(NC(=O)CC2C(=O)N(c3ccc(Cl)cc3)C(=S)N2NC(=O)c2cccc(F)c2)cc1` (stereo not given), the result in test [1], in test [2], in test [3] and in test [4] was inactive.

Consider `CCC(Oc1ccc(Cl)cc1)C(=O)N1CC(=O)Nc2ccccc21` (stereo not given), for which the result in test [1], in test [2], in test [3] and in test [4] was inactive.

Regarding `COc1ccc(-c2nc(CS(=O)CC(=O)NC3CCCC3)c(C)o2)cc1OC` (stereo not given), the activation in test [1] is 168% (active). The potentiation in test [2] is 85% (active); in test [3], 244% (active). Besides, the result in test [4] was inactive.
